Results on 31 compounds are retold here after ChEMBL document CHEMBL1123124, “New antihistaminic N-heterocyclic 4-piperidinamines. 2. Synthesis and antihistaminic activity of 1-[(4-fluorophenyl)methyl]-N-(4-piperidinyl)-1H-benzimidazol-2-a mines” (1985).

Test [1] relates to Rattus norvegicus. The test can be described thus: Inhibition of histamine skin reaction in rat after 2 hr of oral administration. The test is classed as functional. In a few lines: (§1)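 Test compound or solvent given orally to rats 2 h before four intradermal injections into clipped back: two of 50 μL histamine dihydrochloride (1 mg/mL in saline), two of 50 μL serotonin (2 μg/mL in saline). Then iv 0.5 mL of 0.5% trypan blue. Bluing of skin reactions scored 30 min later.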

Test [2] concerns Rattus norvegicus. The test can be described thus: Inhibition of mydriatic activity in rat after 2 hr of oral administration. The test is classed as functional.
The subject of test [3] is Rattus norvegicus. As to the kind of experiment: Inhibition of serotonin skin reaction in rat after 2 hr of oral administration. The test is classed as functional. In a few lines:
as §1

The test system of test [4] is Rattus norvegicus. The test can be described thus: In vivo antihistaminic activity using compound 48/80 induced lethality test in rat 2 hr after oral administration. The test is classed as functional. In a few lines:
(§2)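 Protection was survival for 4 h after challenge. ED50 with confidence limits was calculated by Finney from five rats per dose and at least three doses of a geometric series (0.0025–40 mg/kg). Estimated ED50 used at least two rats per dose.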

Test [5] concerns Rattus norvegicus. The test can be described thus: In vivo antihistaminic activity using compound 48/80 induced lethality test after 1 hr of subcutaneous administration in rat. To be noted: sc. The test is classed as functional. In a few lines:
as §2

Test [6] deals with Rattus norvegicus. The test can be described thus: In vivo antihistaminic activity using compound 48/80 induced lethality test in rat after 2 hr of oral administration; C represents estimated ED50 values used whenever possible for comparison of relative potencies. The test is classed as functional, organism-based. An outline of the steps:
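Protection = survival 4 h after challenge. ED50 (dose giving 50% survival) calculated with confidence limits by Finney, five animals per dose, at least three doses from geometric series 0.0025–40.0 mg/kg. Estimated ED50 values based on at least two animals per dose.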

The test system of test [7] is Rattus norvegicus. As to the kind of experiment: In vivo antihistaminic activity using compound 48/80 induced lethality test in rat after 2 hr of oral administration. The test is classed as functional. In a few lines:
as §2

The test system of test [8] is Rattus norvegicus. The test can be described thus: Inhibition of histamine skin reaction in rat after 2 hr of subcutaneous administration. To be noted: sc. The test is classed as functional.
The subject of test [9] is Rattus norvegicus. As to the kind of experiment: Inhibition of mydriatic activity in rat after 2 hr of intraperitoneal administration. The test is classed as functional. Particulars: ip.
Test [10] deals with Rattus norvegicus. As to the kind of experiment: Inhibition of serotonin skin reaction in rat after 2 hr of subcutaneous administration. The test is classed as functional. Particulars: sc.
Test [11] relates to Cavia porcellus. As to the kind of experiment: In vivo histamine induced lethality after 24 hours of iv administration in guinea pig. The test is classed as functional.
The subject of test [12] is Cavia porcellus. The test can be described thus: In vivo histamine induced lethality after 3 hours of iv administration in guinea pig. The test is classed as functional.
For test [13], the system named is Cavia porcellus. As to the kind of experiment: In vivo histamine induced lethality after 48 hours of iv administration in guinea pig. The test is classed as functional. An outline of the steps:
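Male albino guinea pigs (280–360 g) were dosed orally 3, 24, 48 or 96 h before an iv challenge with histamine dihydrochloride (1.25 mg/kg). Protection was survival at 1 h. Doses rose in 2-fold steps from 0.0025 mg/kg, with at least three doses and 4–6 animals per dose and time point. PD50 with confidence limits was computed by Finney.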

The test system of test [14] is Cavia porcellus. The test can be described thus: In vivo histamine induced lethality after 8 hours of iv administration in guinea pig. The test is classed as functional.
The test system of test [15] is Cavia porcellus. The test can be described thus: In vivo histamine induced lethality after 96 hours of iv administration in guinea pig. The test is classed as functional.
Test [16] relates to Rattus norvegicus. As to the kind of experiment: Inhibition of histamine skin reaction in rat after 2 hr of oral administration. The test is classed as functional. In a few lines:
as §1

Test [17] has as its system Rattus norvegicus. As to the kind of experiment: Inhibition of mydriatic activity in rat after 2 hr of oral administration. The test is classed as functional.
Test [18] has as its system Rattus norvegicus. As to the kind of experiment: Inhibition of serotonin skin reaction in rat after 2 hr of oral administration. The test is classed as functional. In a few lines:
as §1

The subject of test [19] is Rattus norvegicus. The test can be described thus: Inhibition of mydriatic activity in rat after 2 hr of intraperitoneal administration. The test is classed as functional. Particulars: ip.
For test [20], the system named is Rattus norvegicus. The test can be described thus: In vivo antihistaminic activity using compound 48/80 induced lethality test in rat after 2 hr of oral administration. The test is classed as functional. In a few lines: as §2
For test [21], the system named is Rattus norvegicus. The test can be described thus: In vivo antihistaminic activity using compound 48/80 induced lethality test in rat after 2 hr of subcutaneous administration. The test is classed as functional. To be noted: sc. An outline of the steps: as §2
Test [22] deals with Rattus norvegicus. The test can be described thus: In vivo antihistaminic activity using compound 48/80 induced lethality test in rat after 2 hr( oral administration). The test is classed as functional. In a few lines: as §2

Regarding `COc1ccc(CN(CCN(C)C)c2ccccn2)cc1` [PYRILAMINE], the ED50 is > 40 mg/kg in test [1], 56.5 mg/kg in test [2], > 40 mg/kg in [3] and 56.6 mg/kg in [4].

With `O=[N+]([O-])c1ccc(CCN2CCC(Nc3nc4ccccc4n3Cc3ccc(F)cc3)CC2)cc1`, the ED50 is > 2.5 mg/kg in [5] and “Estimated ED50 values used whenever possible” in [6].

Consider `CN1CCC(Nc2nc3ccccc3n2Cc2ccc(F)cc2)CC1`, for which the ED50 is 0.16 mg/kg in [5]; 2.5 mg/kg in test [7]; 0.04 mg/kg in test [8]; > 40 mg/kg in test [9]; ≥ 0.63 mg/kg in test [10].

Turning to `COc1ccc(CCN2CCC(Nc3nc4ccccc4n3Cc3ccc(F)cc3)CC2)cc1` [ASTEMIZOLE], the ED50 in [11] worked out at 0.07 mg/kg; in test [12], 0.33 mg/kg; in test [13], 0.04 mg/kg; in test [14], 0.17 mg/kg; in [15] it was 0.19 mg/kg; in [5], 0.11 mg/kg. Also, the ED50 in test [7] is 0.11 mg/kg; in test [16], 0.13 mg/kg; in [8], 0.15 mg/kg; in [9], > 40 mg/kg; in test [17], > 160 mg/kg; in [18] it was 14.2 mg/kg. Further, the ED50 in test [10] is > 2.5 mg/kg.

`Br.OCCN1CCC(Nc2nc3ccccc3n2Cc2ccc(F)cc2)CC1`: the ED50 was determined as 0.09 mg/kg in test [11]; 0.04 mg/kg in test [12]; 0.3 mg/kg in test [13]; 0.07 mg/kg in [14]; 2.15 mg/kg in test [15]; 0.04 mg/kg in test [5]. Further, the ED50 in test [7] is 0.63 mg/kg; in test [8], 0.08 mg/kg; in [19], > 40 mg/kg; in test [10], > 0.63 mg/kg.

Regarding `Fc1ccc(Cn2c(NC3CCN(CCc4ccccc4)CC3)nc3ccc(F)cc32)cc1`, the ED50 in test [5] amounted to 1.25 mg/kg; in test [20], 0.63 mg/kg.

In the case of `Fc1ccc(Cn2c(NC3CCN(CCc4ccccc4)CC3)nc3cc(F)ccc32)cc1`, the ED50 is 1.25 mg/kg in test [5] and > 2.5 mg/kg in [20].

Take `CCNC(=O)COc1ccc(CCN2CCC(Nc3nc4ccccc4n3Cc3ccc(F)cc3)CC2)cc1`: the ED50 in test [5] is 1.25 mg/kg; in test [7], 2.5 mg/kg.

As for `Fc1ccc(Cn2c(NC3CCN(C/C=C/c4ccccc4)CC3)nc3ccccc32)cc1`, the values for the ED50 in test [5] and in test [7] were 1.25 mg/kg and > 2.5 mg/kg, respectively.

For `O=C(OCCN1CCC(Nc2nc3ccccc3n2Cc2ccc(F)cc2)CC1)N1CCOCC1`, the values for the ED50 in test [5] and in [7] were 0.31 mg/kg and 2.5 mg/kg, respectively.

Take `N#CCN1CCC(Nc2nc3ccccc3n2Cc2ccc(F)cc2)CC1`: the 50% effective dose (ED50) was 0.16 mg/kg in [5] and 2.5 mg/kg in test [7].

Take `Nc1ccc(CCN2CCC(Nc3nc4ccccc4n3Cc3ccc(F)cc3)CC2)cc1`: the ED50 in test [5] amounted to 0.31 mg/kg; in [7], 0.63 mg/kg.

With `CCOc1ccc(CCN2CCC(Nc3nc4ccccc4n3Cc3ccc(F)cc3)CC2)cc1`, the 50% effective dose (ED50) was found to be 1.25 mg/kg in test [5] and 0.16 mg/kg in test [7].

Regarding `Fc1ccc(Cn2c(NC3CCN(CCCOc4ccccc4)CC3)nc3ccccc32)cc1`, the ED50 in test [5] was 1.25 mg/kg; in test [7], 0.31 mg/kg.

With `Cl.Oc1cccc(CCN2CCC(Nc3nc4ccccc4n3Cc3ccc(F)cc3)CC2)c1`, the ED50 in test [5] was determined as 0.16 mg/kg; in test [7], 0.31 mg/kg.

In the case of `COc1cccc(OC)c1OCC(O)CN1CCC(Nc2nc3ccccc3n2Cc2ccc(F)cc2)CC1` (centres undefined), the ED50 turned out to be 0.63 mg/kg in test [5] and 1.25 mg/kg in [7].

For `OC(CN1CCC(Nc2nc3ccccc3n2Cc2ccc(F)cc2)CC1)c1ccccc1` (centres undefined), the figures for the ED50 in test [5] and in test [7] were 0.63 mg/kg and > 2.5 mg/kg, respectively.

As for `CC(CN1CCC(Nc2nc3ccccc3n2Cc2ccc(F)cc2)CC1)c1ccccc1` (centres undefined), the ED50 is 0.63 mg/kg in [5] and 2.5 mg/kg in test [7].

On to `Oc1ccc(CCN2CCC(Nc3nc4ccccc4n3Cc3ccc(F)cc3)CC2)cc1` [DESMETHEYLASTEMIZOLE], for which the ED50 in [11] was determined as 0.06 mg/kg; in test [12], 0.19 mg/kg; in [13], 0.12 mg/kg; in test [14], 0.08 mg/kg; in test [15], 0.27 mg/kg; in test [5] it was 0.16 mg/kg. The ED50 in [7] is 0.1 mg/kg; in test [8], 0.08 mg/kg; in [19] it was > 40 mg/kg; in test [10], ≥ 0.63 mg/kg.

As to `Fc1ccc(Cn2c(NC3CCN(CCc4cccc5ccccc45)CC3)nc3ccccc32)cc1`, the 50% effective dose (ED50) was found to be 1.25 mg/kg in test [5] and 0.63 mg/kg in [7].

As for `CCOC(=O)COc1ccc(CCN2CCC(Nc3nc4ccccc4n3Cc3ccc(F)cc3)CC2)cc1`, the ED50 in [5] is 0.16 mg/kg; in test [7] it was > 2.5 mg/kg.

`COc1ccc(C(=O)Oc2ccc(CCN3CCC(Nc4nc5ccccc5n4Cc4ccc(F)cc4)CC3)cc2)cc1`: the ED50 in test [5] was determined as 0.63 mg/kg; in test [7] it was 0.16 mg/kg.

As for `Cc1cc(CCN2CCC(Nc3nc4ccccc4n3Cc3ccc(F)cc3)CC2)ccc1O.Cl`, the values for the ED50 in test [5] and in test [7] were 0.08 mg/kg and 0.16 mg/kg, respectively.

Take `O=c1[nH]c2ccccc2n1CCCN1CCN(C(c2ccccc2)c2ccccc2)CC1` [OXATOMIDE]: the ED50 in test [11] was > 5 mg/kg; in test [12], 0.2 mg/kg; in test [14], 1.25 mg/kg; in test [1], 9.36 mg/kg; in test [17] it was > 160 mg/kg; in [3], 32.6 mg/kg.

Regarding `COC(=O)Oc1ccc(CCN2CCC(Nc3nc4ccccc4n3Cc3ccc(F)cc3)CC2)cc1`, the ED50 in test [5] and in test [7] was 0.16 mg/kg each time.

As for `Fc1ccc(Cn2c(NC3CCN(C4CCCCC4)CC3)nc3ccccc32)cc1`, the ED50 was 0.31 mg/kg in [5] and > 2.5 mg/kg in test [7].

In the case of `Cl.NCCN1CCC(Nc2nc3ccccc3n2Cc2ccc(F)cc2)CC1`, the ED50 in test [5] is 1.25 mg/kg; in test [7] it was > 2.5 mg/kg.

Turning to `CN1CCC(=C2c3ccccc3CCc3cccnc32)CC1` [AZATADINE], the ED50 in [12] was 0.014 mg/kg; in test [13], > 2.5 mg/kg; in [14], 0.06 mg/kg; in [21], 0.049 mg/kg; in test [7], 0.48 mg/kg; in test [16], 0.77 mg/kg. Moreover, the ED50 in [17] was 5.39 mg/kg; in test [18], 18.8 mg/kg.

Take `Cl.Fc1ccc(CCN2CCC(Nc3nc4ccccc4n3Cc3ccc(F)cc3)CC2)cc1`: the median effective dose (ED50) was 0.31 mg/kg in test [5] and > 2.5 mg/kg in test [7].

With `CN1CCC(=C2c3ccccc3C=Cc3ccccc32)CC1` [CYPROHEPTADINE], the ED50 in test [11] is > 2.5 mg/kg; in [12] it was 0.08 mg/kg; in test [14], 0.88 mg/kg; in test [22] it was 1.13 mg/kg; in [1] it was 0.89 mg/kg; in [17], 9.36 mg/kg. For the same compound, the ED50 in [3] is 2.35 mg/kg.

On to `CC(c1ccccc1)N1CCC(Nc2nc3ccccc3n2Cc2ccc(F)cc2)CC1` (centres undefined), for which the values for the ED50 in [5] and in [7] were 0.31 mg/kg and 2.5 mg/kg, respectively.

By ED50 is commonly meant the midpoint of the dose-response relation.
